Data published in paper PMC10952047 (iScience, 2024).
No end group written: not given here.

Biological target: T1, CKR-1 (Caenorhabditis elegans, UniProt P91487)
T1 sequence (P91487 1-421): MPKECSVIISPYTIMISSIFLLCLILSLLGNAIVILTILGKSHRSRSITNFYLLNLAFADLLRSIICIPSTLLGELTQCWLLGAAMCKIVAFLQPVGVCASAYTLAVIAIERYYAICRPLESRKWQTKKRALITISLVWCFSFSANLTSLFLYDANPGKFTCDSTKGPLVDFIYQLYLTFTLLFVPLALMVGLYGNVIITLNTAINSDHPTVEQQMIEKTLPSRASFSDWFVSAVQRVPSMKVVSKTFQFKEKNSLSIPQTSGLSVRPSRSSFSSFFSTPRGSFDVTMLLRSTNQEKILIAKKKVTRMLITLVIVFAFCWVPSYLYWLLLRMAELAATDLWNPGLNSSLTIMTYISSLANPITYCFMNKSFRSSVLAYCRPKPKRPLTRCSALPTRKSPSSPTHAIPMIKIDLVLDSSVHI
Format: cell-based, C. elegans
In short: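 CKR-1 cDNA cloned into pGH19, and 50 ng sense cRNA injected per oocyte. Oocytes kept 2-3 days at 18°C in ND96. TEVC at -80 mV with 3 M KCl electrodes. Perfusion switched from ND96 to high-K+ bath (96 mM KCl, pH 7.3) to read […] Ca2+-gated Cl- currents evoked by synthetic peptide. Washout in high-K+, then ND96.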

## DYRPLQF-NH2 [NLP-12a]
  EC50: 26.5 nM
Ratio of EC50 values, X. laevis oocytes expressing CKR-1
  EC50 of NLP-12a relative to NLP-18a: approximately twice that of NLP-18a
